Calls of active or inactive are those of the source. The rule behind the calls is not given here.
Experiments:
[1] = Cytotoxicity against human SH-SY5Y cells assessed as reduction in cell viability after 24 hrs by MTT assay; assay type: toxicity, cell-based
Procedure, shortened: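 SH-SY5Y cells in DMEM with 10% heat-inactivated FBS, 2 mM L-glutamine, penicillin/streptomycin, 37 °C, 5% CO2; seeded 10,000 cells/well and incubated overnight. Compounds added at 0.1-100 μM for 24 h at 37 °C. MTT (0.5% w/v) added for 3 h, cells lysed in DMSO/EtOH 1:1, absorbance at 570 nm. IC50 taken as the concentration giving 50% growth inhibition.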

[2] = target: T1, Alpha-1A adrenergic receptor (Homo sapiens, UniProt P35348); test: Displacement of [3H]prazosin from recombinant human alpha1a adrenergic receptor expressed in CHO cell membranes after 30 mins by TopCount liquid scintillation counting method
T1 sequence (P35348 whole entry): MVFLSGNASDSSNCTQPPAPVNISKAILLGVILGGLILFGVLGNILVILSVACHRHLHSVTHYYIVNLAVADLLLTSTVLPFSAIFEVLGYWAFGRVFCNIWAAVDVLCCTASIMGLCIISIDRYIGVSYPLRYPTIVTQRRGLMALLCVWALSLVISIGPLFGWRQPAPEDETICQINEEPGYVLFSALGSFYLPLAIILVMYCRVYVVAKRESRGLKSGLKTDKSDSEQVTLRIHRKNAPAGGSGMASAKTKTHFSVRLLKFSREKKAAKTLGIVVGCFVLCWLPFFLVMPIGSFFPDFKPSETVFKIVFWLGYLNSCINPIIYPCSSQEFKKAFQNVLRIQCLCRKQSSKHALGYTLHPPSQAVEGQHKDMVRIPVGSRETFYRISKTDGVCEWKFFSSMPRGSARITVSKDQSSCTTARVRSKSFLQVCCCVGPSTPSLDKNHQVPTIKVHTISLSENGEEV
Procedure, shortened: (§1)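 Membranes from CHO cells stably expressing each human α1 subtype (70 µg protein), incubated in 50 mM Tris pH 7.4 with 0.1–0.4 nM [3H]prazosin and competitor (1 pM–1 µM) for 30 min at 25 °C. Nonspecific binding defined with 10 µM tamsulosin. Filtration and scintillation counting.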

[3] = target: T2, Alpha-1D adrenergic receptor (Homo sapiens, UniProt P25100); test: Displacement of [3H]prazosin from recombinant human alpha1d adrenergic receptor expressed in CHO cell membranes after 30 mins by TopCount liquid scintillation counting method; procedure, shortened: as §1
T2 sequence (P25100 whole entry): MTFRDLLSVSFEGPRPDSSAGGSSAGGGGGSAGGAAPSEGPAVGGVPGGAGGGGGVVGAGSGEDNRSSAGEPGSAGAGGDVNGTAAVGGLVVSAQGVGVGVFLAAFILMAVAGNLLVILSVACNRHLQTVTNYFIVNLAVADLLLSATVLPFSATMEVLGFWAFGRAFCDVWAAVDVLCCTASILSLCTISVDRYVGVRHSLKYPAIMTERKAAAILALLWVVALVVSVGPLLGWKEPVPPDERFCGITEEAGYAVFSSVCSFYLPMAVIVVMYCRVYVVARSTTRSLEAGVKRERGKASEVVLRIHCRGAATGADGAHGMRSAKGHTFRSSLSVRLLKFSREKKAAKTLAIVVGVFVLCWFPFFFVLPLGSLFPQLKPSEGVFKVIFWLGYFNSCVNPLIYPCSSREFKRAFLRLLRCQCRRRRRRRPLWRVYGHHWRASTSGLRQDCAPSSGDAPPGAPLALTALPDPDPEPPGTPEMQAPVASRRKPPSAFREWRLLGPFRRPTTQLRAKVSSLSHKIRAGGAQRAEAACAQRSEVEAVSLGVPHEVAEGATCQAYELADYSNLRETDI

[4] = target: T3, 5-hydroxytryptamine receptor 1A (Homo sapiens, UniProt P08908); test: Displacement of [3H]8-OH-DPAT from recombinant human 5-HT1A receptor expressed in HeLa cell membranes after 30 mins by TopCount liquid scintillation counting method; assay type: cell-based
T3 sequence (P08908 whole entry): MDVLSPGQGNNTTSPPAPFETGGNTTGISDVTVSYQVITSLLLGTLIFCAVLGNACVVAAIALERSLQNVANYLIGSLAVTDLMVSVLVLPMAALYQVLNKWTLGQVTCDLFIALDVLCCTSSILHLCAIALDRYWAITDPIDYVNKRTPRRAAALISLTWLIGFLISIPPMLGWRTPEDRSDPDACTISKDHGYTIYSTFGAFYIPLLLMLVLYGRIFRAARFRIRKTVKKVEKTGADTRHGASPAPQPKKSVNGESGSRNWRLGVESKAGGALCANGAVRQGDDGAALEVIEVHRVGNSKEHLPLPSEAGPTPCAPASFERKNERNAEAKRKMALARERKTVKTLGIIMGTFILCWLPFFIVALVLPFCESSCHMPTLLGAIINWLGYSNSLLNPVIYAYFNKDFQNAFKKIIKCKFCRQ

[5] = target: T4, Alpha-1B adrenergic receptor (Homo sapiens, UniProt P35368); test: Displacement of [3H]prazosin from recombinant human alpha1b adrenergic receptor expressed in CHO cell membranes after 30 mins by TopCount liquid scintillation counting method
T4 sequence (P35368 whole entry): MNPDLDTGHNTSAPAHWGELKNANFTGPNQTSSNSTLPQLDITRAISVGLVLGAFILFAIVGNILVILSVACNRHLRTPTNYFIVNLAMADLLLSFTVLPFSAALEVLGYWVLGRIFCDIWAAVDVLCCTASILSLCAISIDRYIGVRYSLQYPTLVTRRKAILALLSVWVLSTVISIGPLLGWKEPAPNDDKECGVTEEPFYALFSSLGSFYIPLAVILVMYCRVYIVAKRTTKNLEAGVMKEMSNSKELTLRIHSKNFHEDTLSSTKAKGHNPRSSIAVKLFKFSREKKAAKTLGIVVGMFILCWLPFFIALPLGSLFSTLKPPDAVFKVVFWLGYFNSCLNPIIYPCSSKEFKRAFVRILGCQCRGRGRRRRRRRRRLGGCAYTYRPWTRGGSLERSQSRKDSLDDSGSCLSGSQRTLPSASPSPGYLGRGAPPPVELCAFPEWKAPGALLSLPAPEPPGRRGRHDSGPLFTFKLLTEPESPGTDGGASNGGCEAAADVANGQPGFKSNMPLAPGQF
Procedure, shortened: as §1, with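 “counting. Ki by Cheng–Prusoff; pKi mean of 2–3 experiments in duplicate.” for “counting.”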

[6] = Neuroprotective activity against rotenone-induced cell death in human SH-SY5Y cells assessed as increase in cell viability at 0.1 uM after 24 hrs by MTT assay; assay type: functional
Procedure, shortened: (§2)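 SH-SY5Y cells seeded at 10,000 cells/well and grown 24 h at 37 °C, 5% CO2. Then co-incubated 24 h with compound at 0.1 μM plus one insult: H2O2 195 μM, oligomycin A 30 μM or rotenone 75 μM. Viability read by MTT at 570 nm. Given as percent neuroprotection ± SD from three independent experiments.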

[7] = Apparent permeability from basolateral to apical side in MDCK2-MDR1 cells at 75 uM after 120 mins by UV-Visible spectrophotometric method; assay type: ADME, cell-based, Canis lupus familiaris, MDCK-II; settings: dog, MDCK-MDR1
Procedure, shortened: (§3)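 MDCKII-MDR1 cells seeded at 100,000 cells/cm² on Transwell inserts (0.4 µm pores); monolayers with TEER 800 Ohm cm² used. Equilibrated 30 min at 37 °C in pH 7.4 bicarbonate/glucose transport medium. Receiver sampled after 120 min at 37 °C, 5% CO2, quantified by UV-Vis. Papp calculated from acceptor/initial concentration. Triplicate wells, three experiments.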

[8] = Apparent permeability from apical to basolateral side in MDCK2-MDR1 cells at 75 uM after 120 mins by UV-Visible spectrophotometric method; assay type: ADME, cell-based, Canis lupus familiaris, MDCK-II; settings: dog, MDCK-MDR1; procedure, shortened: as §3
[9] = Neuroprotective activity against oligomycin A-induced cell death in human SH-SY5Y cells assessed as increase in cell viability at 0.1 uM after 24 hrs by MTT assay; assay type: functional; procedure, shortened: as §2
[10] = Efflux ratio of apparent permeability from basolateral to apical over apical to basolateral side in MDCK2-MDR1 cells at 75 uM after 120 mins by UV-Visible spectrophotometric method; assay type: ADME, cell-based, Canis lupus familiaris; settings: dog, MDCK-MDR1
[11] = target: T5, 5-hydroxytryptamine receptor 1A (Homo sapiens) (UniProt P08908); test: Agonist activity at recombinant human 5-HT1A receptor expressed in HeLa cell membranes assessed as induction of [35S]GTPgammaS binding preincubated for 20 mins followed by [35S]GTPgammaS addition measured after 30 mins by liquid scintillation counting method; assay type: functional
T5 sequence (whole entry): T3 sequence (P08908 whole entry)
Procedure, shortened: (§4)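 HeLa membranes with recombinant human 5-HT1A (50-70 µg protein) in 20 mM HEPES, 3 mM MgSO4, 120 mM NaCl, pH 7.4. Pre-incubated with 30 µM GDP and drug (0.01 nM–10 µM) for 20 min at 30 °C, then 200 pM [35S]GTPγS added for 30 min at 30 °C. Nonspecific binding defined with 10 µM GTPγS. Filtration and scintillation counting. Emax and pD2 taken from concentration–response fits.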

[12] = Neuroprotective activity against rotenone-induced cell death in human SH-SY5Y cells assessed as increase in cell viability at 1 uM after 24 hrs by MTT assay; assay type: functional
Procedure, shortened: (§5)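 SH-SY5Y cells seeded at 10,000 cells/well and grown 24 h at 37 °C, 5% CO2. Then co-incubated 24 h with compound at 1 μM plus one insult: H2O2 195 μM, oligomycin A 30 μM or rotenone 75 μM. Viability read by MTT at 570 nm. Given as percent neuroprotection ± SD from three independent experiments.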

[13] = system: Mus musculus; test: Analgesic activity in Swiss CD1 mouse assessed reduction in formalin-induced inflammatory pain by measuring reduction in time spent in licking or biting formalin injected hind paw at 10 mg/kg, ip pretreated for 15 mins followed by formalin injection measured every 5 mins for 10 to 60 mins; assay type: functional, organism-based
Procedure, shortened: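 Male Swiss […] mice, 25-30 g. Dosed i.p. in saline with 10% DMSO (5 ml/kg) 15 min before 5% formalin (10 µl) into the right hind paw. […] 8-10 mice per group; mean ± SEM; two-way repeated-measures ANOVA with Bonferroni post hoc test; scored blind.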

[14] = Neuroprotective activity against H2O2-induced cell death in human SH-SY5Y cells assessed as increase in cell viability at 0.1 uM after 24 hrs by MTT assay; assay type: functional; procedure, shortened: as §2
[15] = target: T5, 5-hydroxytryptamine receptor 1A (Homo sapiens); test: Agonist activity at recombinant human 5-HT1A receptor expressed in HeLa cell membranes assessed as induction of [35S]GTPgammaS binding up to 10 uM preincubated for 20 mins followed by [35S]GTPgammaS addition measured after 30 mins by liquid scintillation counting method relative to serotonin; assay type: functional; procedure, shortened: as §4
[16] = Neuroprotective activity against oligomycin A-induced cell death in human SH-SY5Y cells assessed as increase in cell viability at 1 uM after 24 hrs by MTT assay; assay type: functional; procedure, shortened: as §5
[17] = Neuroprotective activity against H2O2-induced cell death in human SH-SY5Y cells assessed as increase in cell viability at 1 uM after 24 hrs by MTT assay; assay type: functional; procedure, shortened: as §5

| SMILES | Ki [2] [nM] | Ki [3] [nM] | Ki [4] [nM] | Ki [5] [nM] | pD2 [11] | further results |
| --- | --- | --- | --- | --- | --- | --- |
| OO [HYDROGEN PEROXIDE] |  |  |  |  |  | IC50 at 24 h [1]: 195000 nM |
| COc1cccc(OC)c1OCCNCC1COC2(CCCCC2)O1 (stereo not given) | > 1000 | 1780 |  | > 1000 |  |  |
| c1ccc(OCCNCC2CSC3(CCCCC3)O2)cc1 (stereo not given) | > 1000 | 214 | 22.9 | 437 |  |  |
| COc1ccccc1OCCNCC1CSC2(CCCCC2)S1 (stereo not given) | 186 | 34.7 | 0.933 | 195 | 9.58 | Activity [6]: 62%; Papp B→A at 2 h, 75 µM [7]: 10.9 ×10⁻⁶ cm/s; Papp A→B at 2 h, 75 µM [8]: 11.1 ×10⁻⁶ cm/s; Activity [9]: 81%; efflux ratio at 2 h, 75 µM [10]: 0.98; Activity [12]: 66%; Activity [13]: Active; Activity [14]: 83%; Emax [15]: 74%; Activity [16]: 86%; IC50 at 24 h [1]: 51000 nM; Activity [17]: 66% |
| COc1ccccc1OCCNCC1COC2(CCCCC2)O1 (stereo not given) | 229 | 95.5 |  | 389 |  |  |
| CC[C@H]1/C=C/C=C/C[C@@H](C)[C@H](O)[C@@](C)(O)C(=O)[C@@H](C)[C@H](O)[C@@H](C)C(=O)[C@@H](C)[C@H](O)[C@@H](C)/C=C/C(=O)O[C@@H]2[C@H](C)[C@H](CC1)O[C@]1(CC[C@H](C)[C@H](C[C@@H](C)O)O1)[C@H]2C [OLIGOMYCIN] |  |  |  |  |  | IC50 at 24 h [1]: 29000 nM |
| c1ccc(OCCNCC2COC3(CCCCC3)O2)cc1 (stereo not given) | > 1000 | 550 |  | 977 |  |  |
| C=C(C)[C@H]1Cc2c(ccc3c2O[C@@H]2COc4cc(OC)c(OC)cc4[C@@H]2C3=O)O1 [ROTENONE] |  |  |  |  |  | IC50 at 24 h [1]: 74100 nM |

Now from value to molecule, other results behind:

| Ki [2] [nM] | Ki [3] [nM] | Ki [4] [nM] | Ki [5] [nM] | pD2 [11] | SMILES | further results |
| --- | --- | --- | --- | --- | --- | --- |
| 269 | 32.4 | 2.24 | 219 |  | COc1ccccc1OCCNCC1CSC2(CCCCC2)O1 (stereo not given) |  |
| 57.5 | 38.9 | 5.01 | 191 |  | COc1ccccc1N1CCN(CC2CSC3(CCCCC3)O2)CC1 (stereo not given) |  |
|  |  |  |  | 9.27 | COc1ccccc1N1CCN(CCN2C(=O)CC3(CCCC3)CC2=O)CC1 |  |
| 200 | 100 | 3.02 | 407 | 8.61 | COc1ccccc1N1CCN(CC2CSC3(CCCCC3)S2)CC1 (stereo not given) | Emax [15]: 37% |
| > 1000 | 123 | 1.55 | 550 | 8.27 | c1ccc(OCCNCC2CSC3(CCCCC3)S2)cc1 (stereo not given) | Emax [15]: 85% |
|  |  |  |  | 8.61 | COc1ccccc1N1CCN(CC2COC3(CCCCC3)O2)CC1 (stereo not given) |  |
